Reference: ChEMBL document CHEMBL4680142, “Thiazolidine-2,4-dione-based irreversible allosteric IKK-β kinase inhibitors: Optimization into in vivo active anti-inflammatory agents” (Eur J Med Chem, 2020)
Values belong to the molecule of their own block, whether it stands above or below them. Activity calls are given as the source filed them. The calls are words filed in the database; no cut-off is given here.

What was measured:
[1] = molecular target: T1, Inhibitor of nuclear factor kappa-B kinase subunit beta (Homo sapiens, UniProt O14920); assay: Allosteric inhibition of IKKbeta (unknown origin) using 5FAM-GRHDSGLDSMK-NH2 as substrate pretreated for 10 mins followed measured after 2 hrs by TR-FRET assay
T1 sequence (O14920 whole entry): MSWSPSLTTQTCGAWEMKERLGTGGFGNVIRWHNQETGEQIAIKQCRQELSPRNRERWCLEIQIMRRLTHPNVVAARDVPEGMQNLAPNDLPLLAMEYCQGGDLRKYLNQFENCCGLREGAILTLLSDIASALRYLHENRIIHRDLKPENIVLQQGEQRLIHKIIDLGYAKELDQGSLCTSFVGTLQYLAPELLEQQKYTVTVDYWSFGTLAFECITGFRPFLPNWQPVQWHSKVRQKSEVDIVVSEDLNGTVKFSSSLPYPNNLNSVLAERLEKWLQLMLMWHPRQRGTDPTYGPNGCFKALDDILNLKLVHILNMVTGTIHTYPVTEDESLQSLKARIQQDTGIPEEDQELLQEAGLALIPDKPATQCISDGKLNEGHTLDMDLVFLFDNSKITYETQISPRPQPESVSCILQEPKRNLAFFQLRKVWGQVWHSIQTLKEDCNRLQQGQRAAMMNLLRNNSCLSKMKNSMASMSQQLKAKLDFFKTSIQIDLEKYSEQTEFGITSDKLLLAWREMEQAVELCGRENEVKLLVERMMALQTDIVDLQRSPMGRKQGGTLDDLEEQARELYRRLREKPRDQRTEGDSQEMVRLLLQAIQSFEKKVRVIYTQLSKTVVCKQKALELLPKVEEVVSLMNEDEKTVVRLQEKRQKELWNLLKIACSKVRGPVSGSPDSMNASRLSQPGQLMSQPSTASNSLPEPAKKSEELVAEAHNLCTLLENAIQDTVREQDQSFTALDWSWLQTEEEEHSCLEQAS
Method in brief: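 Enzyme: 0.5 µg/mL IKK2, in 10 mM Tris-HCl pH 7.2, 10 mM MgCl2, 0.05% NaN3, 1 mM DTT, 0.01% Tween-20. Compound at 10 µM pre-incubated 10 min, then 1 µM 5-FAM IκBα peptide and 3 µM ATP added. Reaction 2 h at room temperature. IMAP binding reagent/terbium detection mix added 15 h before reading. TR-FRET read with 340 nm excitation, emission 495/520 nm. Percent inhibition or IC50 derived.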

[2] = tested on: RAW264.7; assay: Antiinflammatory activity against mouse RAW264.7 cells assessed as reduction in LPS-induced PGE2 production at […] incubated for 1 hr followed by LPS stimulation and measured after 24 hrs by ELISA (reference value: 33.64 ng/ml); assay type: functional; conditions: time 25 hrs
[3] = tested on: RAW264.7; assay: Antiinflammatory activity against mouse RAW264.7 cells assessed as reduction in LPS-induced NO level at 40 uM incubated for 1 hr followed by LPS stimulation and measured after 24 hrs by Griess reagent based assay; assay type: functional, cell-based
Method in brief: (§1)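 RAW 264.7 cells in 24-well plates received compounds (0.1, 1, 10 µM) or L-NIL 40 µM positive control, then LPS 1 µg/mL for 24 h. Nitrite in the medium measured by Griess reaction as an NO surrogate. Values referenced to levels before and after LPS stimulation.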

[4] = tested on: RAW264.7; assay: Cytotoxicity against mouse RAW264.7 cells assessed as reduction in cell viability at 6 uM incubated for 24 hrs by MTT assay; assay type: cell-based; conditions: raw264.7, 24 h
Method in brief: (§2)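 MTT viability in RAW 264.7 cells seeded at 1×10^5 cells/mL and incubated overnight. Compounds added with or without LPS (1 µg/mL) for 24 h. MTT for 4 h at 37 °C, formazan dissolved in DMSO, absorbance read at 540 nm. IC80 is the concentration reducing viability to 80% with LPS.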

[5] = Cytotoxicity against non-stimulated mouse RAW264.7 cells upto 10 uM after 24 hrs by MTT assay; conditions: raw264.7, 24 h
[6] = tested on: RAW264.7; assay: Antiinflammatory activity against mouse RAW264.7 cells assessed as reduction in LPS-induced PGE2 production at 10 uM incubated for 1 hr followed by LPS stimulation and measured after 24 hrs by ELISA (reference value: 33.64 ng/ml); assay type: functional
Method in brief: (§3)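 RAW 264.7 cells (DMEM, 10% FBS, 37 °C, 5% CO2) plated at 2×10^5 cells/mL and left overnight. Compounds (0.1, 1, 10 µM) or NS-398 given for 1 h, then LPS 10 ng/mL for 24 h. Culture medium assayed by ELISA: competitive colorimetric for PGE2/TNF-α, mouse DuoSet for TNF-α/IL-6. IC50 is the concentration lowering the mediator to 50%.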

[7] = tested on: RAW264.7; assay: Antiinflammatory activity against mouse RAW264.7 cells assessed as reduction in LPS-induced TNF-alpha level incubated for 1 hr followed by LPS stimulation and measured after 24 hrs by ELISA; assay type: functional, cell-based; method in brief: as §3
[8] = tested on: RAW264.7; assay: Antiinflammatory activity against mouse RAW264.7 cells assessed as reduction in LPS-induced PGE2 level incubated for 1 hr followed by LPS stimulation and measured after 24 hrs by ELISA; assay type: functional, cell-based; method in brief: as §3
[9] = tested on: RAW264.7; assay: Cytotoxicity against mouse RAW264.7 cells assessed as reduction in cell viability incubated for 24 hrs in presence of LPS by MTT assay; assay type: cell-based; conditions: RAW264.7, 24 h; method in brief: as §2
[10] = Effect on NO production in non-stimulated mouse RAW264.7 cells at 10 uM after 24 hrs by Griess reagent based assay; conditions: raw264.7, 24 h
[11] = tested on: RAW264.7; assay: Antiinflammatory activity against mouse RAW264.7 cells assessed as reduction in LPS-induced PGE2 production at 0.1 to 1 uM incubated for 1 hr followed by LPS stimulation and measured after 24 hrs by ELISA; assay type: functional, cell-based; conditions: dose 0.1-1 µM, time 25.0 hrs; method in brief: as §3
[12] = tested on: RAW264.7; assay: Antiinflammatory activity against mouse RAW264.7 cells assessed as reduction in LPS-induced IL-6 level incubated for 1 hr followed by LPS stimulation and measured after 24 hrs by ELISA; assay type: functional, cell-based; method in brief: as §3
[13] = tested on: RAW264.7; assay: Antiinflammatory activity against mouse RAW264.7 cells assessed as reduction in LPS-induced TNF-alpha level at 10 uM incubated for 1 hr followed by LPS stimulation and measured after 24 hrs by ELISA relative to control; assay type: functional; conditions: time 25 hrs; method in brief: as §3
[14] = tested on: RAW264.7; assay: Antiinflammatory activity against mouse RAW264.7 cells assessed as reduction in LPS-induced NO level incubated for 1 hr followed by LPS stimulation and measured after 24 hrs by Griess reagent based assay; assay type: functional, cell-based; method in brief: as §1
[15] = tested on: RAW264.7; assay: Antiinflammatory activity against mouse RAW264.7 cells assessed as reduction in LPS-induced TNF-alpha level at 0.1 to 1 uM incubated for 1 hr followed by LPS stimulation and measured after 24 hrs by ELISA; assay type: functional, cell-based; conditions: dose 0.1-1 µM, time 25.0 hrs; method in brief: as §3

Structure (SMILES): Cc1ccc(Oc2ccc(/C=C3\SC(=O)N(c4cccc(OCCCCCN5CCN(C)CC5)c4)C3=O)cc2)cc1
IC50 [1]: 2730 nM

Structure (SMILES): CN1CCN(CCCCCOc2cccc(N3C(=O)S/C(=C\c4ccc(Oc5ccc(Br)cc5)cc4)C3=O)c2)CC1
IC50 [1]: 2670 nM

Structure (SMILES): CS(=O)(=O)Nc1ccc([N+](=O)[O-])cc1OC1CCCCC1 [NS-398]
Activity [2]: 12.02 ng/mL

Structure (SMILES): COc1ccc(Oc2ccc(/C=C3\SC(=O)N(c4cccc(OCCCCCN5CCN(C)CC5)c4)C3=O)cc2)cc1
IC50 [1]: 2430 nM

Structure (SMILES): CN1CCN(CCCCCOc2ccc(N3C(=O)S/C(=C\c4ccc(Oc5ccc(N)cc5)cc4)C3=O)cc2)CC1
IC50 [1]: 2610 nM

Structure (SMILES): CC(=N)NCCCC[C@H](N)C(=O)O
Activity [3]: Active

Structure (SMILES): CN1CCN(CCCCCOc2cccc(N3C(=O)S/C(=C\c4ccc(Oc5ccc(Cl)cc5)cc4)C3=O)c2)CC1
IC50 [1]: 2610 nM
Activity [4]: Non-Toxic
Activity [5]: Non-Toxic
Activity ([6]; time 25 hrs): 13.87 ng/mL
IC50 [7]: > 10 µM
IC50 [8]: 8.52 µM
IC80 [9]: > 10 µM
Activity [10]: Non-Toxic
Activity [11]: inactive
IC50 [12]: > 10 µM
inhibition at 10 µM [13]: 44%
IC50 [14]: > 10 µM

Structure (SMILES): CN1CCN(CCCCCOc2cccc(N3C(=O)S/C(=C\c4ccc(Oc5ccc(F)cc5)cc4)C3=O)c2)CC1
IC50 [1]: 6060 nM
Activity [4]: Non-Toxic
Activity [5]: Non-Toxic
Activity ([6]; time 25.0 hrs): inactive
IC50 [7]: 7.87 µM
IC50 [8]: > 10 µM
IC80 [9]: 4.43 µM
Activity [10]: Non-Toxic
inhibition [15]: inactive
Activity [11]: inactive
IC50 [12]: > 10 µM
inhibition at 10 µM [13]: 71%
IC50 [14]: > 10 µM

Structure (SMILES): CN1CCN(CCCCCOc2cccc(N3C(=O)S/C(=C\c4ccc(Oc5ccc(N)cc5)cc4)C3=O)c2)CC1
IC50 [1]: 8070 nM

Further molecules by falling IC50 [1], results first:

IC50 [1]: 1710 nM
Structure (SMILES): CC(=O)Nc1ccc(Oc2ccc(/C=C3\SC(=O)N(c4ccc(OCCCCCN5CCN(C)CC5)cc4)C3=O)cc2)cc1

IC50 [1]: 870 nM
Structure (SMILES): Cc1ccc(Oc2ccc(/C=C3\SC(=O)N(c4ccc(OCCCCCN5CCN(C)CC5)cc4)C3=O)cc2)cc1

IC50 [1]: 840 nM
Structure (SMILES): CN1CCN(CCCCCOc2cccc(N3C(=O)S/C(=C\c4ccc(Oc5ccc(C#N)cc5)cc4)C3=O)c2)CC1

IC50 [1]: 700 nM
Structure (SMILES): CN1CCN(CCCCCOc2ccc(N3C(=O)S/C(=C\c4ccc(Oc5ccc(Cl)cc5)cc4)C3=O)cc2)CC1

IC50 [1]: 700 nM
Structure (SMILES): COc1ccc(Oc2ccc(/C=C3\SC(=O)N(c4ccc(OCCCCCN5CCN(C)CC5)cc4)C3=O)cc2)cc1

IC50 [1]: 670 nM
Structure (SMILES): CN1CCN(CCCOc2ccc(N3C(=O)S/C(=C\c4ccc(Oc5ccc(F)cc5)cc4)C3=O)cc2)CC1

IC50 [1]: 600 nM
Structure (SMILES): CN1CCN(CCCCCOc2ccc(N3C(=O)S/C(=C\c4ccc(Oc5ccc(F)cc5)cc4)C3=O)cc2)CC1

IC50 [1]: 430 nM
Structure (SMILES): CN1CCN(CCCCCOc2ccc(N3C(=O)S/C(=C\c4ccc(Oc5ccc(Br)cc5)cc4)C3=O)cc2)CC1
